Assay results as given in the RNAGym collection of RNA variant scans (doi:10.1126/science.aae0568).
Variants at the floor of the assay were thinned out.

B1: tRNA (parent)
chain: GUUCCGUUGGCGUAAUGGUAACGCGUCUCCCUCCUAAGGAGAAGACUGCGGGUUCGAGUCCCGUACGGAACG

Variants of: B1
Test: yeast fitness relative to wild type (ratio to wild type); higher = fitter; tRNA-Arg(CCU), competitive growth, 37 C, YPD
In short: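 Amplicons of the tRNA-Arg(CCU) gene were sequenced, 100-nucleotide paired-end, from the start population and from each end population of a pooled yeast competition. The competition, in six parallel replicates, lasted 24 hours in YPD at 37°C. Fitness relative to wild type was calculated from changes in genotype frequencies. Genotypes had to have ≥ 100 starting reads, and estimates < 0.5 were set to 0.5.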

Going from GUUCCGUUGGCGUAAUGGUAAGGCGUCUCCCUCCUAAGAAGUAGACUGCGGGUUCGCGUCCCGUACGGAACG [C22G G39A A42U A57C] to GUUCCGUUGGCGUAAUGGUAAGUCGUCUCCCUCCUAAGGAGAAGACUGCGGGUUCGAGUCCCGUACGGAACG [C22G G23U], the yeast fitness rises from at most 0.5 to 0.73.

GUUCCGUUGGCGUAAUGGUAAGGCGCCUCCCACCUAAGGAGAAGACUACGGGUUCGAGUCCCGUACGGAACG [C22G U26C U32A G48A] and GUUCCGUUGGCGUAAUGGUAAGGCAUCUCCCUCCUAAGGAGAAGACUGCGGGCUCGAGUCCCGUACGGAACG [C22G G25A U53C] cannot be ordered by yeast fitness: at most 0.5 for the first, at most 0.5 for the second.

Compared with GUUCCGUUGGCGUAAUGGUAAGGCGUCUCCCUCCUAAGGAGAAAACUGCGGGUUCGAGUCCCGUACGGAACG [C22G G44A], GUUCCGUUGGCGUAAUGGUAAGGCGUCCCCCUCCUAAGGAGAAGACUGCGGGUUCGAGUCCCGUACGGAACG [C22G U28C] is higher in yeast fitness: 0.846 for the first, 0.853 for the second.

Compared with GUUCCGUUGGCGUAAUGGUAAUGCGUCUCCCUCCUUAGGAGAAGACUGCGGGUUCGAGUCCGAUACGGAACG [C22U A36U C62G G63A], GUUCCGUUGGCGUAAUGGUAAGGCGUCUCCCUCCUAAGGAGAAGACUGCGGGUUCGAGUCCCCUACGGAACG [C22G G63C] is higher in yeast fitness: at most 0.5 for the first, 0.623 for the second.

First: GUUCCGUUGGCGUAAUGGUAAGGCGUCUCCCUCCUAAGGAGAACACCGCGGGUUCGAGUCCCGUACGGACCG [C22G G44C U47C A70C]
Second: GUUCCGUUGGCGUAAUGGUAAGGCGUCUCCCCCCUAAGGAGAAGACUGCGGGUUCGAGUCCCGUACGGUACG [C22G U32C A69U]
The yeast fitness of the first is lower: at most 0.5 for the first, 0.705 for the second.

Compared with GUUCCGUUGGCGUAAUGGUAAGGCGGCUCCCUCCUAAGGAGAAAACUGCGGGUUGGAGUCCCCUACGGAACG [C22G U26G G44A C55G G63C], GUUCCGUUGGCGUAAUGGUAAUGCGUCUCCCUCCUAGGGAGAAGUCUGCGGGUUCGAGUCCCGUACGGAACG [C22U A37G A45U] is higher in yeast fitness: at most 0.5 for the first, 0.547 for the second.

First: GUUCCGUUGGCGUAAUGGUAAGGCGUCUCCCUCCUAACGAGAAGACUGCGGGUUCGAGUCCCGUACGGAACG [C22G G38C]
Second: GUUCCGUUGGCGUAAUGGUAAUGCGUCUCCCUCCUAAGGGGAUGAGUGGGGGUUCGAGUCCCGUACGGAACG [C22U A40G A43U C46G C49G]
The yeast fitness of the first is higher: 0.775 for the first, at most 0.5 for the second.

GUUCCGUUGGCGUAAUGGUAAGGCGUCUCCCCCCUAAGGAGAAGACCGCGGGGUCGAGUCCCGUACGGAACG [C22G U32C U47C U53G] and GUUCCGUUGGCGUAAUGGUAAGGCGUCUCCCUCCUAAGGAGAAGACUGCGGGUUCGACUCCCGUAAGGAACG [C22G G58C C66A] cannot be ordered by yeast fitness: at most 0.5 for the first, at most 0.5 for the second.

First: GUUCCGUUGGCGUAAUGGUAAGGCGACUCACUCCUAAGGAGUAGACUGCGGGUUCGAGUCCCGUACGGAACG [C22G U26A C30A A42U]
Second: GUUCCGUUGGCGUAAUGGUAAGGCGUCUCCCUCCUAAGGAGAAGACUGCGGGUUCGAGUCCCGCACGGAACG [C22G U64C]
The yeast fitness of the first is lower: 0.692 for the first, 0.856 for the second.

First: GUUCCGUUGGCGUAAUGGUAAGGCGUCUCCCUCCUAAGGAGAAGACAGCGGGUUCGAGUCCCGUACAGAACG [C22G U47A G67A]
Second: GUUCCGUUGGCGUAAUGGUAAGGCCUCUCCCUCCUAAGGAGAAGACUGCGGGUUCGAGUCGCGUACGGAACG [C22G G25C C61G]
The yeast fitness of the first is lower: at most 0.5 for the first, 0.659 for the second.

GUUCCGUUGGCGUAAUGGUAAGGCGUCUCCCUCCUAAGGACAAGACUGCGGGUUCGAGUCCCGUUCGGAACG [C22G G41C A65U] and GUUCCGUUGGCGUAAUGGUAAUGCGUCUCCCUCCUACGGACAAGACUGCGGGUUCGAGUCCCGUACGGAACG [C22U A37C G41C] cannot be ordered by yeast fitness: at most 0.5 for the first, at most 0.5 for the second.

Compared with GUUCCGUUGGCGUAAUGGUAAGGCGUCUCCCUCCUAAGGAGAAGACUGCGGGUUCGAUUCCCGUACGGAACG [C22G G58U], GUUCCGUUGGCGUAAUGGUAAUGCGUCUCCCUCCUACGGGGAAGACUGCGGAAUCGAGUCCCGUACGGAACG [C22U A37C A40G G52A U53A] is lower in yeast fitness: 1.05 for the first, at most 0.5 for the second.

Compared with GUUCCGUUGGCGUAAUGGUAAGGCAUCUCCCUCCUAAGGAGAAGACUGCGGGUUCGAGUCCCGUACGGAACG [C22G G25A], GUUCCGUUGGCGUAAUGGUAAGGCCUCUCCCUCCUAAGGAGAAGACUGCGGGUUCGAGUCCCGUACGGAACG [C22G G25C] is lower in yeast fitness: 0.993 for the first, 0.977 for the second.

Compared with GUUCCGUUGGCGUAAUGGUAAGGCGUCUCCCUCCUAAGGAAAAGACUGCUGGUUCGAGUCCACUACGGAACG [C22G G41A G50U C62A G63C], GUUCCGUUGGCGUAAUGGUAAGGCGUCUCCCUCCAAAGGAGAAGACUGCGGGUUCGAGUCCCGUACGGAACG [C22G U35A] is higher in yeast fitness: at most 0.5 for the first, 0.614 for the second.

Compared with GUUCCGUUGGCGUAAUGGUAAGGCGUCUCCCUCCGAAGGAGAAGACUGCGGGUUCGAGUCCCGUACGGAACG [C22G U35G], GUUCCGUUGGCGUAAUGGUAAGGCGUCUCCCUCCUAAGGAGAAGACUGCGGGUUCGAGACCCGUACGGGACG [C22G U59A A69G] is lower in yeast fitness: 0.62 for the first, at most 0.5 for the second.

First: GUUCCGUUGGCGUAAUGGUAAGGCGUCACCCUCCUUAGGAGAAGACUGCGGGUUCGAGUCCCGUACGGAACG [C22G U28A A36U]
Second: GUUCCGUUGGCGUAAUGGUAAGGCGUCUCCCUCCUAAGGAGAAGACUACGGGUUCGAGUCCCGUACGGAACG [C22G G48A]
The yeast fitness of the first is lower: 0.631 for the first, 0.988 for the second.

GUUCCGUUGGCGUAAUGGUAAGGCGUCUCCCUCCGAAGGCGAAGACUGCGGGUUCGAGUCCCGUACGGAACG [C22G U35G A40C] and GUUCCGUUGGCGUAAUGGUAAGGCGUCUCCCUCCUAAAGAGAAGACCGCGGGUUCGAGUCCCGUACGGAACG [C22G G38A U47C] cannot be ordered by yeast fitness: at most 0.5 for the first, at most 0.5 for the second.

GUUCCGUUGGCGUAAUGGUAAGGCGUCUCCCUCCUAAGGAGAAGACUGCGGCUUCGAGUCCCGUAUGAAACG [C22G G52C C66U G68A] and GUUCCGUUGGCGUAAUGGUAAGGCGUCACCGUCCUAAGGAGAAGACUGCGGGUUCGAGUCCCGUACGGAACG [C22G U28A C31G] cannot be ordered by yeast fitness: at most 0.5 for the first, at most 0.5 for the second.

With GUUCCGUUGGCGUAAUGGUAAUGCGUCUCCCUCCUAAGGAGAAGACUGCGGGUUCGAGUCCCGUACGGAACG [C22U] the yeast fitness was 0.908.
